In one assay the target is Cytochrome P450 2C9 (Homo sapiens, UniProt P11712). The experiment in a line: Inhibition of human recombinant CYP2C9 by mass spectrophotometry. Type of assay: ADME. In a few lines:
(§1)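 Compound 0.1–25 µM (0.3% DMSO) incubated with microsomes, NADPH and isoform-specific probe substrate. CYP2C19, 2C9, 2D6, 3A4 metabolites measured by mass spectrometry; CYP1A2 by fluorescent metabolite. IC50 from reduced metabolite formation versus vehicle.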

A further assay is filed under the species Homo sapiens. The experiment in a line: Selectivity ratio of Ki for human NOX2 to Ki for human NOX4. The procedure, abridged: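 Ratio of Ki values from the Amplex Red membrane ROS assay (PMN membranes for Nox2, Nox4-overexpressing membranes), NADPH-triggered, 1 nM–100 µM, 20 min at 37 °C; Ki via Cheng-Prusoff.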
Another assay deals with Cytochrome P450 3A4 (Homo sapiens, UniProt P08684). The experiment in a line: Inhibition of human recombinant CYP3A4 by mass spectrophotometry. Type of assay: ADME. The procedure, abridged: as §1
Chain of Cytochrome P450 3A4 (P08684 whole entry): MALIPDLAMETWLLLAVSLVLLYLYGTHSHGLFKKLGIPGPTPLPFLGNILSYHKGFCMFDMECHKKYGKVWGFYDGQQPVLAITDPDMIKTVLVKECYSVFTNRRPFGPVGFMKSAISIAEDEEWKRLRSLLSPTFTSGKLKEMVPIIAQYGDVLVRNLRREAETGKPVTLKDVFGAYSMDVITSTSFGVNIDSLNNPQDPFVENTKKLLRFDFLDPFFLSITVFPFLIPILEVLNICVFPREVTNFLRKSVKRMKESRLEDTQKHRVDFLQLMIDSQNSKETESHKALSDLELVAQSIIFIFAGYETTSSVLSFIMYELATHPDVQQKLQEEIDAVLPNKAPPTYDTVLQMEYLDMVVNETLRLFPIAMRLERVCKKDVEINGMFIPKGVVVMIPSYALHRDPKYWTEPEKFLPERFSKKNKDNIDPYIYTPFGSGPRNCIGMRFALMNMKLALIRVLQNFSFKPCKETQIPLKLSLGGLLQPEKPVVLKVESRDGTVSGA
The target in another assay is Cytochrome P450 2C19 (Homo sapiens, UniProt P33261). The experiment in a line: Inhibition of human recombinant CYP2C19 by mass spectrophotometry. In kind it is ADME. The procedure, abridged:
as §1

The subject of the next assay is Mus musculus. Description: Antifibrotic activity in C57BL/6 mouse pulmonary fibrosis curative model assessed as reduction in bleomycin-induced collagen deposition at 10 mg/kg, po qd administered 10 days post challenge […] measured on day 25 by SIRCOL assay. In kind it is functional. In a few lines:
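Male C57BL/6 mice (9–10 weeks) under ketamine/xylazine given 0.0125 U bleomycin intratracheally in 40 µL saline. Daily oral dosing at 10 mL/kg in 3% DMSO then aqueous 0.5% CMC/0.25% Tween 20. Whole-lung collagen by Sircol dye binding (0.5 M acetic acid extraction overnight, 540 nm, rat-tail collagen standard), µg per lung.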

The structures appear in SMILES notation.

Chain of Cytochrome P450 2C9 (P11712 whole entry, canonical isoform): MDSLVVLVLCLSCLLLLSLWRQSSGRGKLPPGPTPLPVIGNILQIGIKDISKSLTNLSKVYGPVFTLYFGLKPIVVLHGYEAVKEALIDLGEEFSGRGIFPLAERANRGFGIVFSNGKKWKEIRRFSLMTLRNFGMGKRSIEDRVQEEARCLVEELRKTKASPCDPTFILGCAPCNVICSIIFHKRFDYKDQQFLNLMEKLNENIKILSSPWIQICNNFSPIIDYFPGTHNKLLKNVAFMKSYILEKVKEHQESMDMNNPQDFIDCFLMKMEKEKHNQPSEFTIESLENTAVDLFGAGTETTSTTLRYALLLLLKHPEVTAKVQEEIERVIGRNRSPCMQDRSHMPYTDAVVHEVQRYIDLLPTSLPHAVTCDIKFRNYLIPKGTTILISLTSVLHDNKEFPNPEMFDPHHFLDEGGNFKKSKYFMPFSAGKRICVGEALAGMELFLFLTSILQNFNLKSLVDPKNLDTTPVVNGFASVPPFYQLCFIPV
Chain of Cytochrome P450 2C19 (P33261 whole entry): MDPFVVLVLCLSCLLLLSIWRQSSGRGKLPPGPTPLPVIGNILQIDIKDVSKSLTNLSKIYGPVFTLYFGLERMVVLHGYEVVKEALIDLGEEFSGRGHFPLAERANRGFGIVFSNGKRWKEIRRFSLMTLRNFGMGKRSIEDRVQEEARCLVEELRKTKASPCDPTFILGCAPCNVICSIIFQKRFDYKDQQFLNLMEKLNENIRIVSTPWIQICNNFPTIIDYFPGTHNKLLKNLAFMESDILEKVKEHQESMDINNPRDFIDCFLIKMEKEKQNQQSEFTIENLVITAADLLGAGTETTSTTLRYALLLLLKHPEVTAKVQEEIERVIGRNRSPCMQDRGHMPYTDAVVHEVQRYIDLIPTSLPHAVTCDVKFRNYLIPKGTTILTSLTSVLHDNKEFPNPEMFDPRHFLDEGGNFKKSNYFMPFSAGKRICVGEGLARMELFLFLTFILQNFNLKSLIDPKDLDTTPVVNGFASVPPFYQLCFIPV

What is called IC50 is the midpoint of a concentration-inhibition curve. The term inhibition in vivo denotes the share of the control response that was lost under treatment. For `Cl.O=c1c2c3n(c(=O)cc2[nH]n1-c1ccccc1Cl)CCCN(Cc1ccccc1)C3`, the IC50 at Cytochrome P450 2C9, on Cytochrome P450 3A4 and at Cytochrome P450 2C19 was greater than 25 µM each time. Moreover, in the assay listed under Homo sapiens, the Ratio Ki is 18.6. The inhibition in vivo at 10 mg/kg with Mus musculus is 64%.

Source of the values: ChEMBL document CHEMBL1926564, “Design, synthesis and biological activity of original pyrazolo-pyrido-diazepine, -pyrazine and -oxazine dione derivatives as novel dual Nox4/Nox1 inhibitors” (Bioorg Med Chem, 2011).
